Data reported in ChEMBL document CHEMBL1149489, “Synthesis and biological evaluation of benzamides and benzamidines as selective inhibitors of VEGFR tyrosine kinases” (Bioorg Med Chem Lett, 2006).
Active and inactive are the calls of the source. The rule behind the calls is not given here.

What follows are compounds tested against Epidermal growth factor receptor (Homo sapiens) (UniProt P00533) (assay: Inhibition of EGFR at 10 uM).
In short: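 ELISA autophosphorylation-type assay. Wells were coated overnight at 4 °C with 50 µg/ml poly(Glu:Tyr, 4:1) in PBS. The kinase reaction ran 20 min in 50 mM HEPES, 125 mM NaCl, 10 mM MgCl2, pH 7.4, with 100 µM ATP and compound at 10 µM. Phosphotyrosine was detected with HRP anti-phosphotyrosine antibody and TMB, acid-stopped, and read at A450.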

Epidermal growth factor receptor (Homo sapiens), sequence (P00533 whole entry): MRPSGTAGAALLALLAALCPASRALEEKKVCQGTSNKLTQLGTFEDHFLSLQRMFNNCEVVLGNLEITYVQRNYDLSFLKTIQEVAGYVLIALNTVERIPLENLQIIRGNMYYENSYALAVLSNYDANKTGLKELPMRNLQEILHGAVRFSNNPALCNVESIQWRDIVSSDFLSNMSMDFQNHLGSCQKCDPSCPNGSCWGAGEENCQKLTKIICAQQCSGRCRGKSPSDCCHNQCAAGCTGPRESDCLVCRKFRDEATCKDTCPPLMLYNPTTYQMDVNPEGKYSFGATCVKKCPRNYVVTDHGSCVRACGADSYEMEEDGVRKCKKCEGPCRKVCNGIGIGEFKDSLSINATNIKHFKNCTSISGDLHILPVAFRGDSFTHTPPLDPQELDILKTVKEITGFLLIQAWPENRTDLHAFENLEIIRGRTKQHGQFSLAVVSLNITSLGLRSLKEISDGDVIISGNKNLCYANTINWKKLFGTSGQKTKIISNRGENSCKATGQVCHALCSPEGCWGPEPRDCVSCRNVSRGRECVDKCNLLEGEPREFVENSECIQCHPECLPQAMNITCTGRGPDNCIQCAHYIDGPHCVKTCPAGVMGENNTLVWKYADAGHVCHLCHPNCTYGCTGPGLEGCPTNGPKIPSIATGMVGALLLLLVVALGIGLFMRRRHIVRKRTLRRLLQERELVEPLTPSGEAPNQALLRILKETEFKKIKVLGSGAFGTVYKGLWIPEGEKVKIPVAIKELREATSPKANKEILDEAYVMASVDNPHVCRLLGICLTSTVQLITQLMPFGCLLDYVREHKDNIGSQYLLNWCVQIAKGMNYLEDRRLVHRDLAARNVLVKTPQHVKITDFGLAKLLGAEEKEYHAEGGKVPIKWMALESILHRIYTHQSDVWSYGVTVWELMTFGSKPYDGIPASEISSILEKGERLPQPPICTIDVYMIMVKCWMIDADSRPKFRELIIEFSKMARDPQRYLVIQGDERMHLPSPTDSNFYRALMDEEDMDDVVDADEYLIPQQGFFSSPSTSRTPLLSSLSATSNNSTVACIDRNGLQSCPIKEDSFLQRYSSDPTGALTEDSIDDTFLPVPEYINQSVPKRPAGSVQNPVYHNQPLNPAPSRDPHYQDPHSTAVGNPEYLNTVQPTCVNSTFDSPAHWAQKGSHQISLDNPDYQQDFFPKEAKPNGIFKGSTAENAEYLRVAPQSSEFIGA

Row | Activity | SMILES
1 | inactive | COc1cc(OCc2ccncc2)c(C(=N)Nc2ccccc2Cl)cc1OC
2 | inactive | COc1cc(NCc2ccncc2)c(C(=O)Nc2ccccn2)cc1OC
3 | inactive | COc1cc(OCc2ccncc2)c(C(=O)Nc2ccccc2C(F)(F)F)cc1OC
4 | inactive | O=C(Nc1ccccc1C(F)(F)F)c1ccccc1OCc1ccncc1
5 | inactive | O=C(Nc1ncccn1)c1ccccc1NCc1ccncc1
6 | inactive | COc1cc(OCc2ccncc2)c(C(=N)Nc2ccc(Cl)cc2)cc1OC
7 | inactive | COc1cc(NCc2ccncc2)c(C(=N)Nc2ccccc2Cl)cc1OC
8 | inactive | N=C(Nc1ccccc1Cl)c1ccccc1NCc1ccncc1
9 | inactive | COc1cc(OCc2ccncc2)c(C(=O)Nc2ccc(Cl)cc2)cc1OC
10 | inactive | N=C(Nc1ccccc1Cl)c1ccccc1OCc1ccncc1
11 | inactive | N=C(Nc1ccccc1C(F)(F)F)c1ccccc1OCc1ccncc1
12 | inactive | COc1cc(OCc2ccncc2)c(C(=O)Nc2cnccn2)cc1OC
13 | inactive | N=C(Nc1ccc(Cl)cc1)c1ccccc1NCc1ccncc1
14 | inactive | N=C(Nc1ccc(Cl)cc1)c1ccccc1OCc1ccncc1
15 | inactive | COc1cc(OCc2ccncc2)c(C(=O)Nc2ccccc2Cl)cc1OC
16 | inactive | N=C(Nc1ccccc1C(F)(F)F)c1ccccc1NCc1ccncc1
17 | inactive | COc1cc(NCc2ccncc2)c(C(=N)Nc2ccc(Cl)cc2)cc1OC
18 | inactive | O=C(Nc1cnccn1)c1ccccc1NCc1ccncc1
19 | inactive | COc1cc(OCc2ccncc2)c(C(=O)Nc2ccccn2)cc1OC
20 | inactive | COc1cc(OCc2ccncc2)c(C(=O)Nc2ncccn2)cc1OC
21 | inactive | COc1cc(NCc2ccncc2)c(C(=O)Nc2ncccn2)cc1OC
22 | inactive | COc1cc(OCc2ccncc2)c(C(=N)Nc2ccccc2C(F)(F)F)cc1OC
23 | inactive | COc1cc(NCc2ccncc2)c(C(=N)Nc2ccccc2C(F)(F)F)cc1OC
24 | inactive | COc1cc(NCc2ccncc2)c(C(=O)Nc2cnccn2)cc1OC
25 | inactive | O=C(Nc1ccccn1)c1ccccc1NCc1ccncc1
26 | inactive | O=C(Nc1ccccc1Cl)c1ccccc1OCc1ccncc1
